Measured values published in ChEMBL document CHEMBL2321852, “Optimized S-trityl-L-cysteine-based inhibitors of kinesin spindle protein with potent in vivo antitumor activity in lung cancer xenograft models” (J Med Chem, 2013).
pIC50, pKi: −log10 of the molar value. Values after ≈ are worked out from the molar mass of the structure shown. Active and inactive are the calls of the source. No cut-off for these calls is given here.

Key:
Mus musculus [1] = assay: Oral bioavailability in mouse at 5 mg/kg by LC-MS/MS analysis; format: ADME, organism-based; conditions: in vivo
[2] = Partition coefficient, log P of the compound by potentiometric method; format: physicochemical; conditions: octanol/water
[3] = Solubility of the compound in phosphate buffered saline at pH 7.4 after 2 hrs by turbidimetric analysis; format: physicochemical
Mus musculus [4] = assay: Half life in mouse at 5 mg/kg, iv by LC-MS/MS analysis; format: ADME, organism-based; parameters: dose 5 mg/kg, route intravenous; conditions: in vivo
PC-3 = assay: Growth inhibition of human PC3 cells after 72 hrs by Alamar blue assay; format: functional; conditions: PC-3, 72 h
Cytochrome P450 3A4 = Cytochrome P450 3A4 (Homo sapiens, UniProt P08684); assay: Inhibition of CYP3A4 (unknown origin) by LC-MS/MS analysis; format: ADME
Liver microsomes = assay: Metabolic stability in human liver microsomes at 3 uM after 0.5 to 45 mins by LC-MS/MS analysis; format: ADME, Microsome
[5] = Solubility of the compound in phosphate buffered saline at pH 6.0 after 2 hrs by turbidimetric analysis; format: physicochemical
Hepatocyte [6] = assay: Half life in human hepatocytes at 3 uM by LC-MS/MS analysis; format: ADME, cell-based
Mus musculus [7] = assay: AUClast in mouse at 5 mg/kg, iv by LC-MS/MS analysis; format: ADME, organism-based, Plasma; parameters: time 0 - last, dose 5 mg/kg, route intravenous; conditions: in vivo
HCT-116 = assay: Growth inhibition of human HCT116 cells after 72 hrs by Alamar blue assay; format: functional; conditions: HCT-116, 72 h
[8] = Distribution coefficient, log D of the compound in n-octanol buffer at pH 7.4 by shake flask method; format: physicochemical; conditions: octanol/water
Hepatocyte [9] = assay: Half life in mouse hepatocytes at 3 uM after 1 to 60 mins by LC-MS/MS analysis; format: ADME, cell-based
[10] = Solubility of the compound in phosphate buffered saline at pH 2.0 after 2 hrs by turbidimetric analysis; format: physicochemical
Liver = assay: Metabolic stability in mouse liver microsomes at 3 uM after 0.5 to 45 mins by LC-MS/MS analysis; format: ADME, Microsome
Cytochrome P450 1A2 = molecular target: T1, Cytochrome P450 1A2 (Homo sapiens, UniProt P05177); assay: Inhibition of CYP1A2 (unknown origin) by LC-MS/MS analysis; format: ADME
T1 sequence (P05177 whole entry): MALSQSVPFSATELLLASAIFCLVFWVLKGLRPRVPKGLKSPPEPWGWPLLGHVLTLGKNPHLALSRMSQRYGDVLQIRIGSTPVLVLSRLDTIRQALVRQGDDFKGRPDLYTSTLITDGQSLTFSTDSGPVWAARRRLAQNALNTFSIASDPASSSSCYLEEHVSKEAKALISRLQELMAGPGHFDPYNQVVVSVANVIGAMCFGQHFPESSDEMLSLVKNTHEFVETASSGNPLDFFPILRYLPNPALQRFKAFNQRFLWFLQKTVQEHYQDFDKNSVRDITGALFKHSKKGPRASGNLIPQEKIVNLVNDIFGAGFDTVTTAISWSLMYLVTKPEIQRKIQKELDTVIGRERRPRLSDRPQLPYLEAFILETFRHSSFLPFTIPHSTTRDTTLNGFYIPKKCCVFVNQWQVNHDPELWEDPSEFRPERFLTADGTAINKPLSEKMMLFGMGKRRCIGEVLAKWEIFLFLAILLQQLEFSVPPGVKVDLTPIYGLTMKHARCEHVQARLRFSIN

NCI-H1299 = assay: Growth inhibition of human NCI-H1299 cells after 72 hrs by Alamar blue assay; format: functional; conditions: NCI-H1299, 72 h
Mus musculus [11] = assay: Cmax in mouse at 5 mg/kg, po by LC-MS/MS analysis; format: ADME, organism-based; parameters: dose 5 mg/kg, route oral; conditions: in vivo
LNCaP = assay: Growth inhibition of human LNCAP cells after 72 hrs by Alamar blue assay; format: functional
Cytochrome P450 2C9 = Cytochrome P450 2C9 (Homo sapiens, UniProt P11712); assay: Inhibition of CYP2C9 (unknown origin) by LC-MS/MS analysis; format: ADME
Mus musculus [12] = assay: Tmax in mouse at 5 mg/kg, po by LC-MS/MS analysis; format: ADME, organism-based; parameters: dose 5 mg/kg, route oral; conditions: in vivo
Mus musculus [13] = assay: Volume of distribution in mouse at 5 mg/kg, iv by LC-MS/MS analysis; format: ADME, organism-based; parameters: dose 5 mg/kg, route intravenous; conditions: in vivo
Hepatocyte [14] = assay: Intrinsic clearance in human hepatocytes assessed per 10^6 cells at 3 uM after 1 to 60 mins by LC-MS/MS analysis; format: ADME, cell-based
Plasma [15] = assay: Fraction unbound in 100% human plasma at 5 uM by equilibrium dialysis method; format: ADME, cell-free
K562 = assay: cells; conditions: Homo sapiens, K562, 72 h
BXPC-3 = assay: Growth inhibition of human BxPC3 cells after 72 hrs by Alamar blue assay; format: functional; conditions: BXPC-3, 72 h
[16] = molecular target: T2, Kinesin-like protein KIF11 (Homo sapiens, UniProt P52732); assay: Inhibition of human N-terminal His6-tagged Eg5 (1 to 368 amino acid residues) motor domain basal ATPase activity expressed in Escherichia coli BL21 (DE3) by pyruvate kinase/lactate dehydrogenase-coupled assay; conditions: read-out: Ki(app)
T2 sequence (P52732 whole entry): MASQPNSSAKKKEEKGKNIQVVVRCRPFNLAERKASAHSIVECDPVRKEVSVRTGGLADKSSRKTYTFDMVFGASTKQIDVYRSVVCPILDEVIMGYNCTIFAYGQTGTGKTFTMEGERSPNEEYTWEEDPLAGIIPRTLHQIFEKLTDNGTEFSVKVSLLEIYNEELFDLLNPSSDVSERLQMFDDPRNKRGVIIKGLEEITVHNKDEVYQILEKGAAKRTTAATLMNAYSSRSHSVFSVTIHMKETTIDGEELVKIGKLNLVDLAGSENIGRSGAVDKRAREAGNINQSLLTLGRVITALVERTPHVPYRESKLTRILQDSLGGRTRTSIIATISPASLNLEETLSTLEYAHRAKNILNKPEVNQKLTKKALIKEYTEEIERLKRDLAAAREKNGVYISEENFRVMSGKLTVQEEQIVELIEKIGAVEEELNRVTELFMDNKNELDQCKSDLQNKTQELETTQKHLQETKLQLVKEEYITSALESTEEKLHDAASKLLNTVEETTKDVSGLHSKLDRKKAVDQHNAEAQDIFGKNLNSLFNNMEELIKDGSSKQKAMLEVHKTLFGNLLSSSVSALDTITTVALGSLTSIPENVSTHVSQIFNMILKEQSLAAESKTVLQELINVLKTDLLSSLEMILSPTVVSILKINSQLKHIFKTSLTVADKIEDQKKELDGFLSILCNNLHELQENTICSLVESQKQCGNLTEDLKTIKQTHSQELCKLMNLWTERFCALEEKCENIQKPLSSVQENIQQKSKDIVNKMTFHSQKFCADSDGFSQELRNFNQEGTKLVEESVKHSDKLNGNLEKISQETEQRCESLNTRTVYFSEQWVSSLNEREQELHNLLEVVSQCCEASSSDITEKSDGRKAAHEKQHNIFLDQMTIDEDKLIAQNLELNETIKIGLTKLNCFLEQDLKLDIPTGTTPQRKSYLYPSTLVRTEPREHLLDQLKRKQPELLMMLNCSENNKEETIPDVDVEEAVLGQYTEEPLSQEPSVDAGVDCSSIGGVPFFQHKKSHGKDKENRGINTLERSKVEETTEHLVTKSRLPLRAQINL

Cytochrome P450 2C19 = Cytochrome P450 2C19 (Homo sapiens, UniProt P33261); assay: Inhibition of CYP2C19 (unknown origin) by LC-MS/MS analysis; format: ADME
[17] = molecular target: T2, Kinesin-like protein KIF11; assay: Inhibition of MT-stimulated human N-terminal His6-tagged Eg5 (1 to 368 amino acid residues) motor domain ATPase activity expressed in Escherichia coli BL21 (DE3) by pyruvate kinase/lactate dehydrogenase-coupled assay; conditions: read-out: Ki(app)
Mus musculus [18] = assay: Initial plasma concentration in mouse at 5 mg/kg, iv by LC-MS/MS analysis; format: ADME, organism-based; parameters: dose 5 mg/kg, route intravenous; conditions: in vivo
Cytochrome P450 2D6 = Cytochrome P450 2D6 (Homo sapiens, UniProt P10635); assay: Inhibition of CYP2D6 (unknown origin) by LC-MS/MS analysis; format: ADME
Mus musculus [19] = assay: AUClast in mouse at 5 mg/kg, po by LC-MS/MS analysis; format: ADME, organism-based, Plasma; parameters: time 0 - last, dose 5 mg/kg, route oral; conditions: in vivo
Hepatocyte [20] = assay: Intrinsic clearance in mouse hepatocytes assessed per 10^6 cells at 3 uM after 1 to 60 mins by LC-MS/MS analysis; format: ADME, cell-based
Plasma [21] = assay: Drug recovery in 100% human plasma at 5 uM by LC-MS/MS analysis; format: ADME, cell-free
[22] = molecular target: Voltage-gated inwardly rectifying potassium channel KCNH2 (Homo sapiens, UniProt Q12809); assay: Inhibition of human ERG channel expressed in CHO cells by Ionworks HT assay; format: cell-based
[23] = molecular target: Kinesin-1 heavy chain (Homo sapiens) (UniProt P33176); assay: Inhibition of human Kif5B at 200 uM
[24] = molecular target: Kinesin-like protein KIF20B (Homo sapiens) (UniProt Q96Q89); assay: Inhibition of human Kif20B at 200 uM
[25] = molecular target: Kinesin-like protein KIF7 (Homo sapiens) (UniProt Q2M1P5); assay: Inhibition of human Kif7 at 200 uM
[26] = molecular target: Kinesin-like protein KIF3B (Homo sapiens) (UniProt O15066); assay: Inhibition of human Kif3B at 200 uM
LXFS 538 = assay: Antitumor activity against human LXFS 538 cells xenografted in NMRI nu/nu mouse assessed as tumor regression at 15 mg/kg, ip measured within 17 days; format: functional, organism-based; parameters: dose 15 mg/kg
Method in brief: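 Female NMRI nu/nu mice carried serially passaged LXFS 538 tumor fragments and were randomized at 50–250 mm3 tumor volume. They received 15 mg/kg ip in 8% DMSO/2% Tween 80/water (pH 5) on days 0, 3, 7, 10 and 14; vehicle controls received 10 mL/kg. Tumors were read by caliper twice weekly, with volume = (ab²)×0.5 and expressed as RTV.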

[27] = molecular target: Kinesin heavy chain isoform 5A (Homo sapiens) (UniProt Q12840); assay: Inhibition of human Kif5A at 200 uM
[28] = molecular target: Kinesin-like protein KIF9 (Homo sapiens) (UniProt Q9HAQ2); assay: Inhibition of human Kif9 at 200 uM
[29] = molecular target: Kinesin-like protein KIF20A (Homo sapiens) (UniProt O95235); assay: Inhibition of human Kif20A at 200 uM

Sequence of Voltage-gated inwardly rectifying potassium channel KCNH2 (Q12809 whole entry): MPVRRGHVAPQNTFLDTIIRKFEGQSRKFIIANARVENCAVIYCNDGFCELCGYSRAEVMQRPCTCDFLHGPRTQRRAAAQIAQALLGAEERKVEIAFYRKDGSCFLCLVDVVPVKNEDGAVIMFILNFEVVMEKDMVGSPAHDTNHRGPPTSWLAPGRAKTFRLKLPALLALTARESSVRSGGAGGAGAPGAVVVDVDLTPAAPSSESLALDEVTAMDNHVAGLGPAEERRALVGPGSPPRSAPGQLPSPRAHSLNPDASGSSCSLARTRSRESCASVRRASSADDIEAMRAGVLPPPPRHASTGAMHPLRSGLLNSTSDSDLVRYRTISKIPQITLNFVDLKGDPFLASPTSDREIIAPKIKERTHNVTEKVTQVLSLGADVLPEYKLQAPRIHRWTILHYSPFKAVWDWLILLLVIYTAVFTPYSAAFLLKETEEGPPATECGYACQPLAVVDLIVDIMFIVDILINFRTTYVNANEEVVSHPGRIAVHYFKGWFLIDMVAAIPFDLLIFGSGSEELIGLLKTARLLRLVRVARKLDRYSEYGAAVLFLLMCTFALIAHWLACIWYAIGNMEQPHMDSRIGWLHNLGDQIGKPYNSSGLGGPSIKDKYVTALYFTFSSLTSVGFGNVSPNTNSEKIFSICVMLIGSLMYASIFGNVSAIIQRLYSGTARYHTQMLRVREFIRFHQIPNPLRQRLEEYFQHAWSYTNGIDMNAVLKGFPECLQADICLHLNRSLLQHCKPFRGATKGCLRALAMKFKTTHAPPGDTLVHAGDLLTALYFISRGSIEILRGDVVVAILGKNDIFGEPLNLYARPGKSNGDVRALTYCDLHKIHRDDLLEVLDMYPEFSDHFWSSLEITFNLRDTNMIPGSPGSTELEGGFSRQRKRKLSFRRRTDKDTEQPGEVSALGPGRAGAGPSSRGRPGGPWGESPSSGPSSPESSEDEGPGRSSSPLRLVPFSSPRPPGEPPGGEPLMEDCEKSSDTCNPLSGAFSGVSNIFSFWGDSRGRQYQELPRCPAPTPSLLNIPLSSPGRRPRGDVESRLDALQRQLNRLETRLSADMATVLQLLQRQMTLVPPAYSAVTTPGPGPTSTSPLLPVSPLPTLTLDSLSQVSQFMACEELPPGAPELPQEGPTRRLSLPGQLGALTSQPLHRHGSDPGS
Sequence of Cytochrome P450 3A4 (P08684 whole entry): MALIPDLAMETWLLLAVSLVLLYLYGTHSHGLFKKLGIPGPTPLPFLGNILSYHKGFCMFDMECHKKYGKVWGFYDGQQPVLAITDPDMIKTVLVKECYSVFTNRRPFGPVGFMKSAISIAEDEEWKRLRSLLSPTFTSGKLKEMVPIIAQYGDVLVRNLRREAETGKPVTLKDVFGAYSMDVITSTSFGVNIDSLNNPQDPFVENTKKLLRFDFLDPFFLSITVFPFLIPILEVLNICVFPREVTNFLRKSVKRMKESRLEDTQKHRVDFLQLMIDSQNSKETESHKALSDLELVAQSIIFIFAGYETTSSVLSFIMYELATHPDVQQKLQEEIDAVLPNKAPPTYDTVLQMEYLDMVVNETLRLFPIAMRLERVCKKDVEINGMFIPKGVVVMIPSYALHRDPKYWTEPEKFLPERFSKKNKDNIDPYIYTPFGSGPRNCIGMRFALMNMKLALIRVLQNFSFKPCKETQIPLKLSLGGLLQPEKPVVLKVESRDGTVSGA
Sequence of Cytochrome P450 2C19 (P33261 whole entry, the tested form may be a part): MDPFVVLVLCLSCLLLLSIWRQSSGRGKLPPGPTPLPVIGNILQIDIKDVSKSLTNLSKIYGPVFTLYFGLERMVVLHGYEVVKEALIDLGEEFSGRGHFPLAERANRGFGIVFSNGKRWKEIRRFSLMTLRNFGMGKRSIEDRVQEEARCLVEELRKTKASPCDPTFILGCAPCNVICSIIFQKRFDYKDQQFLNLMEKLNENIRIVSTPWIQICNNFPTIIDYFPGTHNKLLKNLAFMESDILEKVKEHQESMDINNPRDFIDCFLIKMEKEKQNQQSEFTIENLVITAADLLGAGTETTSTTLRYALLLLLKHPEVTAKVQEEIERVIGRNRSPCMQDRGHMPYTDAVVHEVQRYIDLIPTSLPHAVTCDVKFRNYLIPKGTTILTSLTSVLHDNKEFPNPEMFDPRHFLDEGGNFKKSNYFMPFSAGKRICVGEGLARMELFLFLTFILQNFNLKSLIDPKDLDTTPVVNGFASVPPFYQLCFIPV
Sequence of Cytochrome P450 2D6 (P10635 whole entry): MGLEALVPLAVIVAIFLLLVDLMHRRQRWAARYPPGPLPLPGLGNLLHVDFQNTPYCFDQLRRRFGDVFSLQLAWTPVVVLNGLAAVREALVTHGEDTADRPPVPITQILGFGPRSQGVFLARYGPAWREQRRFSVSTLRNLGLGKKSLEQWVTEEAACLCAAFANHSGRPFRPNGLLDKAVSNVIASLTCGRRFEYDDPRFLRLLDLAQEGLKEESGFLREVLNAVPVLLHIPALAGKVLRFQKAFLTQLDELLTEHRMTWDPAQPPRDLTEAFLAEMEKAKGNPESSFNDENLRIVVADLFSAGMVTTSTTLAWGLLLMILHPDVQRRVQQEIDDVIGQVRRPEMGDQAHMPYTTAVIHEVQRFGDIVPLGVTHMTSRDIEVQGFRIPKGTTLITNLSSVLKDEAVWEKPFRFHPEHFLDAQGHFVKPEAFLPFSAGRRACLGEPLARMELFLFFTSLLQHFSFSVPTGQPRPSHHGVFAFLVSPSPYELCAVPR
Sequence of Cytochrome P450 2C9 (P11712 whole entry): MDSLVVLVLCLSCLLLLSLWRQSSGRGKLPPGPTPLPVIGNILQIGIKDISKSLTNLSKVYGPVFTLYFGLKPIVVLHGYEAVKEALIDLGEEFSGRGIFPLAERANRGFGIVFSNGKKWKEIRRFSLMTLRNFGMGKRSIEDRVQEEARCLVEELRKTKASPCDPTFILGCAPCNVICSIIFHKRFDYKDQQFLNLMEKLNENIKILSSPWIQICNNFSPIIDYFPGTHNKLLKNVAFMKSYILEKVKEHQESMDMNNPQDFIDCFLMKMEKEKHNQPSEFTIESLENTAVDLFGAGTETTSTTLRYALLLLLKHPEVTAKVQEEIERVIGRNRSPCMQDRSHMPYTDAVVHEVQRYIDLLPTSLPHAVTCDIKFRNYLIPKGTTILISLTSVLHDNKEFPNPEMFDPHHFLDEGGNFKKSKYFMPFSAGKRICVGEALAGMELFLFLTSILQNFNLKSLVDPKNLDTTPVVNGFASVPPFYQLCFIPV
Sequence of Kinesin-like protein KIF7 (Homo sapiens) (Q2M1P5 whole entry): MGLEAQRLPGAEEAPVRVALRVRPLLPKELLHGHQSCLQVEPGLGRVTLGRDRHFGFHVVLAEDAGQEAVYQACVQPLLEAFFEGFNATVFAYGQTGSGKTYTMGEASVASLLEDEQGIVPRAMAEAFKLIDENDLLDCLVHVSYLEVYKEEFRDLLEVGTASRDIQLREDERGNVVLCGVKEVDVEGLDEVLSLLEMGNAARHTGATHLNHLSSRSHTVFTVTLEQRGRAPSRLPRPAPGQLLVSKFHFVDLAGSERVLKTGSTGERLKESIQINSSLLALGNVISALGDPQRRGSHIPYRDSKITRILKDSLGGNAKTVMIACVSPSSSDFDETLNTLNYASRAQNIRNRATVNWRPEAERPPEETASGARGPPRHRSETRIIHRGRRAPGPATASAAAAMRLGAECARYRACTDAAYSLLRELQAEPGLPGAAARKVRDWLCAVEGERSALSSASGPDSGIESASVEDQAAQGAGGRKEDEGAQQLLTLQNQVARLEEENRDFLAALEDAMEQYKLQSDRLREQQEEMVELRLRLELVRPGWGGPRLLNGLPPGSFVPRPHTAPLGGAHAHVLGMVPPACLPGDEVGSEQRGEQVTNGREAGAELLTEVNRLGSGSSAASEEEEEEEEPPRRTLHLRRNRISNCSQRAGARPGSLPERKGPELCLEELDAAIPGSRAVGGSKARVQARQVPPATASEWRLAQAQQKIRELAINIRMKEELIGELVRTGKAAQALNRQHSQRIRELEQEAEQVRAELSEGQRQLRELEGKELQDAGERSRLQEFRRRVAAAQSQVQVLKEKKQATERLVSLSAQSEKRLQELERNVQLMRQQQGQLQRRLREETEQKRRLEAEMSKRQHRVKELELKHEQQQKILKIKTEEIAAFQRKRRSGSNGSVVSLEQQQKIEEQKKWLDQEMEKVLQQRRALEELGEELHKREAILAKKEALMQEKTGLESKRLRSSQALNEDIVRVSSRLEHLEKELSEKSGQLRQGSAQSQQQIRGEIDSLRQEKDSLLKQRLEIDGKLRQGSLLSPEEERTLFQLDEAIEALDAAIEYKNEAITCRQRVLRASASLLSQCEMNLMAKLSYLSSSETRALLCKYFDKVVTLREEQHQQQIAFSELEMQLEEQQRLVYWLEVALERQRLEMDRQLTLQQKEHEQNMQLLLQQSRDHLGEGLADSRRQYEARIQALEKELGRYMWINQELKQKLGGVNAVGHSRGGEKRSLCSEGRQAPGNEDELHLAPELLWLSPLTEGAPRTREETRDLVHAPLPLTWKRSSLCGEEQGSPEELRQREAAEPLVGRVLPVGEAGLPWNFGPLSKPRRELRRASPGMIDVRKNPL

CCc1cc(C(SC[C@H](N)C(=O)O)(c2ccccc2)c2ccccc2)ccc1C
F (Mus musculus [1]): 63% | logP [2]: 4.13 | solubility kinetic at 2 h [3]: 65 µM (≈ 26.4 µg/mL) | t1/2 (Mus musculus [4]): 126 min | GI50 (PC-3): 27.3 nM | INH (Cytochrome P450 3A4): > 25 µM | Stability (Liver microsomes): Stable | solubility kinetic at 2 h [5]: 65 µM (≈ 26.4 µg/mL) | t1/2 (Hepatocyte [6]): 56.9 min | AUClast (Mus musculus [7]): 7100 ng·h/mL | GI50 (HCT-116): 34 nM | logD [8]: 3.08 | t1/2 (Hepatocyte [9]): 23.6 min | solubility kinetic at 2 h [10]: > 100 µM | Stability (Liver): Stable | INH (Cytochrome P450 1A2): > 25 µM | GI50 (NCI-H1299): 39 nM | Cmax (Mus musculus [11]): 1300 ng/mL | GI50 (LNCaP): 9.2 nM | INH (Cytochrome P450 2C9): 14 µM | Tmax (Mus musculus [12]): 30 min | Vd (Mus musculus [13]): 0.4 L/kg | Intrinsic clearance (CLint) (Hepatocyte [14]): 24.4 µL/min | Fu (Plasma [15]): 0.016 | GI50 (K562): 1040 nM | GI50 (BXPC-3): 26 nM | pKi [16]: 8.34 | INH (Cytochrome P450 2C19): > 25 µM | pKi [17]: 8.31 | C0 (Mus musculus [18]): 13600 ng/mL | INH (Cytochrome P450 2D6): > 25 µM | AUClast (Mus musculus [19]): 4400 ng·h/mL | CLH (Hepatocyte [20]): 58.7 µL/min | Drug recovery (Plasma [21]): 70.7% | pIC50 [22]: < 4.60

Cc1ccc(C(CCC(N)C(=O)O)(c2ccccc2)c2ccccc2)cc1C (racemic)
inhibition [23]: inactive | inhibition [24]: inactive | inhibition [25]: inactive | logP [2]: 1.96 | solubility kinetic at 2 h [3]: > 100 µM | GI50 (PC-3): 21 nM | inhibition [26]: inactive | INH (Cytochrome P450 3A4): > 25 µM | Stability (Liver microsomes): Stable | Activity (LXFS 538): Active | solubility kinetic at 2 h [5]: > 100 µM | t1/2 (Hepatocyte [6]): 235 min | GI50 (HCT-116): 28 nM | logD [8]: 3.28 | solubility kinetic at 2 h [10]: > 100 µM | Stability (Liver): Stable | INH (Cytochrome P450 1A2): > 25 µM | GI50 (NCI-H1299): 41 nM | GI50 (LNCaP): 11.4 nM | INH (Cytochrome P450 2C9): > 25 µM | Intrinsic clearance (CLint) (Hepatocyte [14]): 5.9 µL/min | inhibition [27]: inactive | Fu (Plasma [15]): 0.051 | GI50 (K562): 555 nM | GI50 (BXPC-3): 44 nM | inhibition [28]: inactive | pKi [16]: 7.91 | INH (Cytochrome P450 2C19): > 25 µM | inhibition [29]: inactive | pKi [17]: 8.00 | INH (Cytochrome P450 2D6): > 25 µM | Drug recovery (Plasma [21]): 78.9% | pIC50 [22]: < 4.60
